{
  "source": "ChEMBL document CHEMBL2429759",
  "about": "“Anti-tumor activity evaluation of novel chrysin-organogermanium(IV) complex in MCF-7 cells” (Bioorg Med Chem Lett, 2013)",
  "key": {"[1]": {"system": "MCF-10A", "assay": "Disruption of cell integrity in human MCF10A cells at 10 ug/ml by immunofluorescence analysis relative to control", "type": "ADME, cell-based"}, "[2]": {"system": "MCF-10A", "assay": "Disruption of microfilament organization in human MCF10A cells at 10 ug/ml by immunofluorescence analysis relative to control", "type": "ADME, cell-based"}, "[3]": {"system": "MCF-10A", "assay": "Antimigratory activity against human MCF10A cells at 10 ug/ml by wound-healing assay", "type": "ADME, cell-based", "procedure,_shortened": "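Scratch wound-healing: monolayers wounded with a p200 pipette tip, kept with or without complex; images taken at 0 and 24 h; reference lines drawn equidistant.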"}, "[4]": {"system": "MCF-10A", "assay": "Growth inhibition of human MCF10A cells at 30 ug/ml by MTT assay", "type": "cell-based", "conditions": "mcf-10a"}, "[5]": {"system": "MCF-10A", "assay": "Growth inhibition of human MCF10A cells at 20 ug/ml by MTT assay", "type": "cell-based", "conditions": "mcf-10a"}, "[6]": {"system": "MCF-10A", "assay": "Growth inhibition of human MCF10A cells at 5 ug/ml by MTT assay", "type": "cell-based", "conditions": "mcf-10a"}, "[7]": {"system": "MCF-10A", "assay": "Growth inhibition of human MCF10A cells at 10 ug/ml by MTT assay", "type": "cell-based", "conditions": "mcf-10a"}},
  "data": [
    {"substance": "5-hydroxy-2-phenyl-7-(triphenylgermyloxy)-4H-chromen-4-one ethanol", "values": [
      {"measurement": "Activity", "setting": "[1]", "result": "Non-toxic"},
      {"measurement": "Activity", "setting": "[2]", "result": "Non-toxic"},
      {"measurement": "Activity", "setting": "[3]", "result": "Toxic"},
      {"measurement": "growth inhibition (GI)", "setting": "[4]", "result": 27.25, "unit": "%"},
      {"measurement": "growth inhibition (GI)", "setting": "[5]", "result": 23.67, "unit": "%"},
      {"measurement": "growth inhibition (GI)", "setting": "[6]", "result": 4.822, "unit": "%"},
      {"measurement": "growth inhibition (GI)", "setting": "[7]", "result": 12.3, "unit": "%"}
    ]}
  ]
}
